These results are taken from ChEMBL document CHEMBL1143326, “Single-step high-yield radiosynthesis and evaluation of a sensitive 18F-labeled ligand for imaging brain peripheral benzodiazepine receptors with PET” (J Med Chem, 2009).

Data set [1] in a line: Distribution coefficient, log D at pH 7.4. It counts as physicochemical. Conditions: octanol/water. The method, boiled down: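 Radioligand partitioned between n-octanol and sodium phosphate buffer (0.15 M, pH 7.4); LogD taken as log of the distribution coefficient; n = 6.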
For data set [2], the target named is Translocator protein (Rattus norvegicus, UniProt P16257). Description: Displacement of [3H]PK11195 from rat PBR receptor. (Loss of bound radioactivity is the signal in a displacement assay; it reports binding, not function.)
Data set [3] addresses Translocator protein (Homo sapiens, UniProt P30536). Nature of the data set: Displacement of [3H]PK11195 from human PBR receptor. The method, boiled down:
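Competition binding against [3H]PK 11195 in human brain tissue (mitochondrial fraction of brain homogenate). The tissue came from the NIMH Clinical Brain Disorders Branch. Affinity is expressed as Ki.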

The nature of data set [4]: Displacement of [3H]PK11195 from monkey PBR receptor. Also noted: species or system Macaca mulatta.
Data set [5] can be described thus: Drug level in rat plasma assessed as drug recovery into acetonitrile analytes at >1.39 Ci/umol, iv after 60 mins. Conditions: read-out: Drug uptake. It counts as ADME, organism-based.
A short description of data set [6]: Drug level in rat urine assessed as drug recovery into acetonitrile analytes at >1.39 Ci/umol, iv after 60 mins. Conditions: read-out: Drug uptake. It counts as ADME, organism-based.
Data set [7] concerns Plasma. Description: Drug level in rat plasma assessed as unchanged drug level at >1.39 Ci/umol, iv after 60 mins. Conditions: in vivo, 1 h. It counts as ADME, organism-based.
Data set [8] can be described thus: Stability in rat plasma assessed as drug recovery at 1.36 Ci/umol, iv after 30 mins. It counts as ADME, organism-based. Conditions: read-out: Stability. In a few lines: (§1)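 Isoflurane-anaesthetised rat at 37 °C given no-carrier-added radioligand i.v. (mass dose 0.85 μg/kg); sacrifice at 30 min. Plasma and brain homogenate (saline plus acetonitrile) extracted into acetonitrile; supernatants analysed by reverse-phase radio-HPLC (C18, MeOH/H2O/Et3N 75:25:0.1); recovery of radioactivity and parent fraction measured.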

The nature of data set [9]: Stability in rat plasma at 3.78 ug/kg, iv after 7.3 mins. The format is ADME, organism-based. Conditions: 0.00378 mg/kg, read-out: Stability.
Data set [10] in a line: Drug level in rat urine assessed as unchanged drug level at >1.39 Ci/umol, iv after 60 mins. The format is ADME, organism-based. Conditions: in vivo, 1 h.
The nature of data set [11]: Stability in rat brain at 3.78 ug/kg, iv after 95 mins. The format is ADME, organism-based. Conditions: 0.00378 mg/kg, read-out: Stability.
Data set [12] can be described thus: Stability in sodium phosphate buffer at pH 7.4 after 2 hrs by HPLC. It counts as physicochemical. Conditions: pH 7.4, 2 h. The method, boiled down: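 Radioligand held in sodium phosphate buffer (0.15 M, pH 7.4) for 2 h at room temperature; analysed by HPLC.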
The test system of data set [13] is Plasma. Nature of the data set: Drug distribution in monkey plasma. The format is ADME, cell-free, Macaca mulatta. Conditions: rhesus monkey. In a few lines: (§2)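 Radioligand incubated in vitro with monkey whole blood, then centrifuged; radioactivity counted in the plasma and cell fractions; n = 4.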
Data set [14] relates to Plasma. Description: Stability in rat plasma assessed as drug recovery into acetonitrile analytes at 3.78 ug/kg, iv. Conditions: 0.00378 mg/kg.
Data set [15] is described as follows: Stability in rhesus monkey whole blood assessed as unchanged drug level after 45 mins by HPLC. Conditions: read-out: Stability. It counts as ADME, tissue-based, Macaca mulatta. In a few lines:
(§3)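 Radioligand incubated for at least 45 min at room temperature in monkey whole blood or plasma. Sample mixed with acetonitrile and centrifuged; supernatant analysed by reverse-phase radio-HPLC.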

In data set [16] the test system is Brain. Description: Drug level in rhesus monkey brain assessed as standard uptake value in choroid plexus of fourth ventricle at 2.76 to 5.8 mCi, iv. It counts as ADME, organism-based, Macaca mulatta. Conditions: in vivo. In a few lines: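 Male rhesus monkeys (11–15 kg) anaesthetised with ketamine, then 1.6% isoflurane. Bolus i.v. radioligand (2.76–5.80 mCi; 0.068–0.276 μg/kg) given; PET for up to 300 min, co-registered with T1 MRI. Regional radioactivity expressed as %SUV; n = 4.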

Data set [17] is described as follows: Stability in rat brain assessed as unchanged drug level at 2 uCi upto 60 mins. Conditions: read-out: Stability. It counts as ADME, tissue-based.
Data set [18] has as its system Brain. Nature of the data set: Stability in rat brain assessed as drug recovery into acetonitrile analytes at 3.78 ug/kg, iv. The format is ADME, organism-based. Conditions: in vivo, 0.00378 mg/kg.
The nature of data set [19]: Drug level in rat brain assessed as drug recovery into acetonitrile analytes at >1.39 Ci/umol, iv after 60 mins. It counts as ADME, organism-based. Conditions: read-out: Drug uptake.
The nature of data set [20]: Stability in rat plasma at 3.78 ug/kg, iv after 10.9 mins. It counts as ADME, organism-based. Conditions: 0.00378 mg/kg, read-out: Stability.
Data set [21] has as its system Plasma. Description: Fraction unbound in human plasma. It counts as ADME, cell-free. The method, boiled down:
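Radioligand added to pooled human plasma and ultrafiltered at 5000g through Centrifree units; all filter-unit components counted for radioactivity to give the free fraction; n = 3.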

Data set [22] in a line: Drug level in rat brain assessed as unchanged drug level at >1.39 Ci/umol, iv after 60 mins. Conditions: read-out: Drug uptake. The format is ADME, organism-based.
A short description of data set [23]: Stability in rat plasma at 3.78 ug/kg, iv after 94.3 mins. The format is ADME, organism-based. Conditions: 0.00378 mg/kg, read-out: Stability.
Data set [24] relates to Blood. Description: Drug level in monkey blood assessed as drug distribution in cellular compartment. It counts as ADME, tissue-based, Macaca mulatta. Conditions: rhesus monkey. The method, boiled down: as §2
A short description of data set [25]: Stability in rat brain assessed as drug recovery at 1.36 Ci/umol, iv after 30 mins. The format is ADME, organism-based. Conditions: read-out: Stability. In a few lines:
as §1

Data set [26] can be described thus: Stability in rhesus monkey plasma assessed as unchanged drug level after 45 mins by HPLC. Conditions: read-out: Stability. The format is ADME, cell-free, Macaca mulatta. In a few lines: as §3
In data set [27] the test system is Blood. Description: Drug level in rat blood assessed as standard uptake value at 74.6 uCi, iv after 30 mins. The format is ADME, organism-based. Conditions: in vivo, 0.5 h.
Data set [28] is described as follows: Stability in rat whole blood assessed as conversion into polar radiometabolites at 10 uCi after 30 mins. Conditions: 0.5 h. It counts as ADME, tissue-based. In a few lines: (§4)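 Radioligand incubated for 30 min with rat brain homogenate or rat whole blood; conversion to polar species eluting at the solvent front measured by reverse-phase radio-HPLC.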
Data set [29] has as its system Plasma. Nature of the data set: Drug level in rat plasma assessed generation of polar radiometabolites as at 74.6 uCi, iv after 30 mins. The format is ADME, organism-based. Conditions: in vivo, 0.5 h.
In data set [30] the test system is Brain. Description: Stability in rat brain assessed as conversion into polar radiometabolites at 10 uCi after 30 mins. Conditions: 0.5 h. The format is ADME, tissue-based. In a few lines:
as §4

Data set [31] concerns Plasma. Description: Drug level in rat plasma assessed as standard uptake value at 74.6 uCi, iv after 30 mins. It counts as ADME, organism-based. Conditions: in vivo, 0.5 h.
The subject of data set [32] is Brain. Description: Drug level in rat brain assessed generation of polar radiometabolites as at 74.6 uCi, iv after 30 mins. The format is ADME, organism-based. Conditions: in vivo, 0.5 h.
Data set [33] has as its system Brain. Description: Drug level in rat brain assessed as standard uptake value at 74.6 uCi, iv after 30 mins. The format is ADME, organism-based. Conditions: in vivo, 0.5 h.

pKi: −log10 of the molar value.

Translocator protein (Homo sapiens, UniProt P30536), sequence (P30536 whole entry): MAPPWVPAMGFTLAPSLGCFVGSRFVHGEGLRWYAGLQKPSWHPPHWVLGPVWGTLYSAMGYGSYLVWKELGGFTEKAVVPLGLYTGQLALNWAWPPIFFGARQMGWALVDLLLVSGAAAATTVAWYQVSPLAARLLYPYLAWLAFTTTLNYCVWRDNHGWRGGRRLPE
Translocator protein (Rattus norvegicus, UniProt P16257), sequence (P16257 whole entry, looked up): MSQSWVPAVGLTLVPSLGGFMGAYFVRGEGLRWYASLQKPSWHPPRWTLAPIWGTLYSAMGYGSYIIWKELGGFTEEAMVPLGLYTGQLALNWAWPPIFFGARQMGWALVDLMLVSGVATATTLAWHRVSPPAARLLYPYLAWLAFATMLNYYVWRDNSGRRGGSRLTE

By logD is commonly meant the decadic logarithm of the distribution of all forms, ionised or not, between an organic phase and buffer at a given pH. In general, pKi refers to the Ki on a negative log10 scale, so that one unit is a factor of ten. `COc1ccc(OC)c(CN(C(=O)CF)c2ccccc2Oc2ccccc2)c1` returned a logD in data set [1] of 4.05. Moreover, the figures for the pKi (at Translocator protein [2]; at Translocator protein [3]; in [4]) were 9.74, 9.00 and 9.50, respectively.
For `COc1ccc(OC)c(CN(C(=O)C[18F])c2ccccc2Oc2ccccc2)c1`, the recovery at 1 h in data set [5] is 93.2%; in data set [6] it was 80.3%; in data set [19], 91%. Moreover, the Drug uptake with Plasma [7] was determined as 14.2%; in [10], 0.2%; with Plasma [13], 6.6%; with Blood [24], 93.4%. Further, the remaining at 0.5 h in [8] turned out to be 92.7%; in data set [25] it was 85.1%. The remaining at 0.121667 h in [9] was determined as 44.6%. In data set [11], the remaining at 95 min was 39.2%. Also, the values for the Stability entry (in data set [12]; with Plasma [14]; in the data set with Brain [18]) were “Stable”, 93% and 81.8%, respectively. Also, the remaining at 0.75 h in data set [15] came out at 95.5%; in data set [26], 97.2%. The Activity in the data set with Brain [16] is 350%. For the same compound, the figures for the remaining at 1 h in data set [17] and in [22] were above 99.2% and 32.6%, respectively. In addition, in data set [20], the remaining at 0.181667 h was found to be 37.6%. Further, in the data set with Plasma [21], the Fu turned out to be 0.7%. For the same compound, the remaining at 1.57167 h in [23] is 5.7%.
As for `O=C(C[18F])Nc1ccccc1Oc1ccccc1`, the Drug uptake in the data set with Blood [27] worked out at 196%; in the data set on Plasma [31] it was 226%; with Brain [33], 120%. For the same compound, the Stability (in data set [28]; in the data set on Brain [30]) was above 99.9% each time. Also, the Activity with Plasma [29] and in the data set on Brain [32] was above 99% throughout.
Consider `COc1ccc(OC)c(CN(C(C)=O)c2cc(F)ccc2Oc2ccccc2)c1`, for which the negative logarithm of the Ki (pKi) was 10.14 at Translocator protein [2] and 9.62 at Translocator protein [3].
